# Legend:
# Escherichia coli [1] = assay: Inhibition of wild-type Escherichia coli MurD compound preincubated for 10 mins before substrate addition at 25 uM measured after 15 mins by LC-MS method
# Summary of the method: (§1)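 E. coli wild-type enzyme (4 nM) was preincubated with 25 μM compound for 10 min at 37 °C. Enzymatically generated nucleotide-sugar substrate (~200 μM) plus ATP (~200 μM), or NADPH 200 μM for MurB, was added for 10 min. Reactions were started with amino-acid cosubstrate (MurC–F) or EP-UNAG (MurB), run 15 min at 37 °C, and quenched with formic acid. Product was measured by negative-ESI LC-MS EIC peak area. MgCl2: MurC 10, MurD/E 2, MurF 5 mM; MurB had 5 mM KCl. All in 50 mM NH4HCO3, 0.07% BSA, 1% DMSO; triplicate.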
# [2] = GSH reactivity of the compound assessed as adducts formation meaured over 3 hrs by RP-HPLC analysis
# Summary of the method: (§2)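 Fresh aqueous glutathione (10 mM solution) was added to 50 mM Tris-maleate buffer, pH 7.5. The reaction was started with compound from 10 mM DMSO stock (final 250 μM). Mixtures were followed by reversed-phase HPLC on an ODS column with a gradient to 100% B; rate constants are given in l·mol⁻¹·s⁻¹.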
# Escherichia coli [3] = assay: Inhibition of wild-type Escherichia coli MurF compound preincubated for 10 mins before substrate addition at 25 uM measured after 15 mins by LC-MS method; summary of the method: as §1
# [4] = target: Methionine aminopeptidase 1 (Homo sapiens) (UniProt P53582); assay: Inhibition of human MetAP at 25 uM after 20 mins by HPLC analysis
# Summary of the method: (§3)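 Endpoint assay. Enzyme (50 nM) was preincubated with 25 μM compound for 20 min at 37 °C in 50 mM Tris pH 7.5, 100 mM NaCl, 100 μM CoCl2, 0.075% BSA. MGMM substrate (400 μM) was then added for 15 min (human MetAP-1) or 20 min (E. coli MetAP). Reactions were stopped with TFA. GMM product was quantified by RP-HPLC, UV 214 nm. Triplicate.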
# [5] = GSH reactivity of the compound assessed as adducts formation by RP-HPLC analysis; summary of the method: as §2
# Escherichia coli [6] = assay: Inhibition of wild-type Escherichia coli MurA compound preincubated for 10 mins before substrate addition at 25 uM measured after 15 mins by LC-MS method
# Escherichia coli [7] = assay: Inhibition of wild-type Escherichia coli MurC compound preincubated for 10 mins before substrate addition at 25 uM measured after 15 mins by LC-MS method; summary of the method: as §1
# Escherichia coli [8] = assay: Inhibition of wild-type Escherichia coli MurE compound preincubated for 10 mins before substrate addition at 25 uM measured after 15 mins by LC-MS method; summary of the method: as §1
# Prothrombin (Bos taurus) = Prothrombin (Bos taurus) (UniProt P00735); assay: Inhibition of Bovine thrombin using Boc-Val-Pro-Arg-AMC as substrate compound preincubated at 25 uM for 15 mins by fluorescence assay
# Summary of the method: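 Bovine thrombin (final 10 nM) was preincubated 15 min with 25 μM compound in 50 mM Tris-HCl pH 7.5, 150 mM NaCl, 0.05% Tween 20. The reaction was started with Boc-Val-Pro-Arg-AMC (50 μM final). Fluorescence (ex 355/em 460 nm) was monitored continuously for 10 min; activity taken as slope (RFU/s). Triplicate.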
# [9] = target: Genome polyprotein (West Nile virus) (UniProt P06935); assay: Inhibition of West Nile virus NS2B-NS3 protease at 50 uM
# Escherichia coli [10] = assay: Inhibition of Escherichia coli MetAP at 25 uM after 20 mins by HPLC analysis; summary of the method: as §3
# [11] = target: Genome polyprotein (dengue virus type 2) (UniProt P12823); assay: Inhibition of Dengue virus serotype 2 NS2B-NS3 protease at 50 uM
# Escherichia coli [12] = assay: Inhibition of wild-type Escherichia coli MurB compound preincubated for 10 mins before substrate addition at 25 uM measured after 15 mins by LC-MS method; summary of the method: as §1
# HeLa = assay: Cytotoxicity against human HeLa cells assessed as reduction in cell viability after 24 hrs by CellTiter-Blue assay; type: cell-based
# Summary of the method: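 HeLa cells seeded in triplicate at 5×10^3 cells/well and grown 24 h at 37 °C/5% CO2. Compounds at varying concentrations were added as a 2x stock in phenol-red-free DMEM with FBS, penicillin/streptomycin, sodium pyruvate and L-glutamine, then left 24 h. Medium was replaced with CellTiter-Blue medium for 3 h. A570/A610 was read after background subtraction, as % of untreated controls; EC50 derived.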
# Chain of Genome polyprotein (West Nile virus) (P06935 whole entry): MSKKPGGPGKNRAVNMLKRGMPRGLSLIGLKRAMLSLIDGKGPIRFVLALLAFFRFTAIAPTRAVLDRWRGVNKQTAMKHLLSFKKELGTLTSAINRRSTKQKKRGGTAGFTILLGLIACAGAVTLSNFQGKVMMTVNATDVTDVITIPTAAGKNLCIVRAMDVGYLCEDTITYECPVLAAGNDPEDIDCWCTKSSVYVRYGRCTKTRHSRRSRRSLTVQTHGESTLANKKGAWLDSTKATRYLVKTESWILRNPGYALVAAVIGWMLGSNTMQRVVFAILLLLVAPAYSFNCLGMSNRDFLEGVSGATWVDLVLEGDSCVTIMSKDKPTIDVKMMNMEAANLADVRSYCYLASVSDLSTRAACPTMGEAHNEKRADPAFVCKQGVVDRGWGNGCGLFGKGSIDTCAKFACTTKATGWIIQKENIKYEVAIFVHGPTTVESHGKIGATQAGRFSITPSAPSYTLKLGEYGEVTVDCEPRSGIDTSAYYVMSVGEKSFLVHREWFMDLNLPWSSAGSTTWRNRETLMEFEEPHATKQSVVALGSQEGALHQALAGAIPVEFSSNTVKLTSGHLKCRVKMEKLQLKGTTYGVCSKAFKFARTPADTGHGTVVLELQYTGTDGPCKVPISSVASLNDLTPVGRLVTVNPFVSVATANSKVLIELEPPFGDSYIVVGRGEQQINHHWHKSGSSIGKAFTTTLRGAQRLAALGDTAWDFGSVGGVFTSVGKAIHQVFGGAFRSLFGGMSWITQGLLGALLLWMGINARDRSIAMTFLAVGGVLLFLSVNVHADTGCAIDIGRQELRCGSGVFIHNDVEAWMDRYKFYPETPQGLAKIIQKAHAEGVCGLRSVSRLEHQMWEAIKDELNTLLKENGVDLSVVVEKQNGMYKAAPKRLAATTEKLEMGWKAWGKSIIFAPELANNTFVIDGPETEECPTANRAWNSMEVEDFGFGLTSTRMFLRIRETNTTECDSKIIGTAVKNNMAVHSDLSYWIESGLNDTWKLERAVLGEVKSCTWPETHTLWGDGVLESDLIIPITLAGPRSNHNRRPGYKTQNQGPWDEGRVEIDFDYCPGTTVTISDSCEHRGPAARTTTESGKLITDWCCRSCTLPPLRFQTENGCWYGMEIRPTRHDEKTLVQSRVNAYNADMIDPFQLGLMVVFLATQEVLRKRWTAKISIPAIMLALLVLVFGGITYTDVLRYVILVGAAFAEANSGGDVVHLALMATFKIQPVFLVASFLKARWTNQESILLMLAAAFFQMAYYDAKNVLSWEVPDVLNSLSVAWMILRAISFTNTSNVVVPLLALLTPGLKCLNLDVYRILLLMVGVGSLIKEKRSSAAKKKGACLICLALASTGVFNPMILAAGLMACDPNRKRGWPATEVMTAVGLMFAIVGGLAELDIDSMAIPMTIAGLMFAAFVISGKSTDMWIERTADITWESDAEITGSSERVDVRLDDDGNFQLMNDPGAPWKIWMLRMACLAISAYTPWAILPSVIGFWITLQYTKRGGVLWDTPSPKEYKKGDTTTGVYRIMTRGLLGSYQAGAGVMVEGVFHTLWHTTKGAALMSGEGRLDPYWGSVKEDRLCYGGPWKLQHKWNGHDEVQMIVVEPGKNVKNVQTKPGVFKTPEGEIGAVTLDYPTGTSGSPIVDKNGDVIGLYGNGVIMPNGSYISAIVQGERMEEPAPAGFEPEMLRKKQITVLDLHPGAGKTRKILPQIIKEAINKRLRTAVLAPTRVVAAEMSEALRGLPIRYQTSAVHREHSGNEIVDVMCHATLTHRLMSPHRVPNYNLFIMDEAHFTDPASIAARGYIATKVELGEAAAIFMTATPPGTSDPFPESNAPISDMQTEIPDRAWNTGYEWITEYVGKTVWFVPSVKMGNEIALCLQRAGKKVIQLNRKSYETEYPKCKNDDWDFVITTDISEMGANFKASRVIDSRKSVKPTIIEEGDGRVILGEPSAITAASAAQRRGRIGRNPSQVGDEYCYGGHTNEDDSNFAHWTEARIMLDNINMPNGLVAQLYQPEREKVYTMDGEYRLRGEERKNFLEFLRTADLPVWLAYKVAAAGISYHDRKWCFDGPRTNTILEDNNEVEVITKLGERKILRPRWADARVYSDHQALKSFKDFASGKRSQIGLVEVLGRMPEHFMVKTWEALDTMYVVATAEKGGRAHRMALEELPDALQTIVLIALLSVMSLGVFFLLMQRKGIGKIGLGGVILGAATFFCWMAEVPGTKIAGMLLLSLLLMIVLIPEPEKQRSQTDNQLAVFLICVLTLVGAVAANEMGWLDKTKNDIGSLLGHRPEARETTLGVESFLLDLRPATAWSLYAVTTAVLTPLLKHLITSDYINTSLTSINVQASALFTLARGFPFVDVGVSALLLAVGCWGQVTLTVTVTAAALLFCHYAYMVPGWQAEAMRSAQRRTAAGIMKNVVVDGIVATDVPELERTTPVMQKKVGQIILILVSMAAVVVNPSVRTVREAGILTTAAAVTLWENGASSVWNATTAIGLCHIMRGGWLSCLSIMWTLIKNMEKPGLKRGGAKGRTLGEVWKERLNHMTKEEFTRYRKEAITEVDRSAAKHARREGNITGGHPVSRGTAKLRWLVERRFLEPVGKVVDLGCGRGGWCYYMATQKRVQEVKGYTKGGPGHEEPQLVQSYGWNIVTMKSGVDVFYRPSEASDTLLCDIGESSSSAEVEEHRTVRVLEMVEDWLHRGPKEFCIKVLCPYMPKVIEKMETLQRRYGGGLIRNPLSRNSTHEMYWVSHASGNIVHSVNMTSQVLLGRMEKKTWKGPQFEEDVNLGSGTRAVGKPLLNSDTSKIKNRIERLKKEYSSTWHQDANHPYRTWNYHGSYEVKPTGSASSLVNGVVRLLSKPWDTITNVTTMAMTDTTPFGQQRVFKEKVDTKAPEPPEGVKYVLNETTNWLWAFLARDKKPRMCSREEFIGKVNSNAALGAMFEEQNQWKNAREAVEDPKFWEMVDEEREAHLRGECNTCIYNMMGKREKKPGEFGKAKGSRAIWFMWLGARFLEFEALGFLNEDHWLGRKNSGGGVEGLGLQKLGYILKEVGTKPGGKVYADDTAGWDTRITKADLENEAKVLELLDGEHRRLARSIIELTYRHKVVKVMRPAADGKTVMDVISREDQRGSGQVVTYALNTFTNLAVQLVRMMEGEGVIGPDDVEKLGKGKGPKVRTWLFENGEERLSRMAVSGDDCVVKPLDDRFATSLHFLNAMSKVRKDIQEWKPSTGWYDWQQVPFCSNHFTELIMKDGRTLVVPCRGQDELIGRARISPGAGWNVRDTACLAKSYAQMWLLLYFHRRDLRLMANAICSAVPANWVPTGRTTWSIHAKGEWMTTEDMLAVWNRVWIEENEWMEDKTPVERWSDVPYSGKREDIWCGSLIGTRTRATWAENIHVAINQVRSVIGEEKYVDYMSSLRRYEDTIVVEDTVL
SMILES,inhibition (Escherichia coli [1]) [%],inhibition (Escherichia coli [3]) [%],inhibition [4] [%],inhibition (Escherichia coli [6]) [%],inhibition (Escherichia coli [7]) [%],inhibition (Escherichia coli [8]) [%],inhibition (Prothrombin (Bos taurus)) [%],inhibition [9] [%],inhibition (Escherichia coli [10]) [%],inhibition [11] [%],inhibition (Escherichia coli [12]) [%],Activity [2] [%],Activity [5] [L/mol/s],EC50 (HeLa) [µM]
C=CC(=O)NCCc1ccccc1,< 15,< 15,< 15,< 15,< 15,< 15,< 15,< 15,< 15,< 15,< 15,< 5,< 0.1,–
CCCCNC(=O)CCl,< 15,< 15,< 15,< 15,< 15,15,< 15,< 15,< 15,< 15,< 15,–,< 0.1,> 100
C=CCNc1ccccc1,< 15,< 15,22,16,< 15,< 15,< 15,< 15,< 15,< 15,< 15,–,< 0.1,> 100
N#CCNC(=O)/C=C/c1ccccc1,< 17,< 15,< 15,< 15,< 15,< 15,< 15,18,< 15,17,< 15,–,< 0.1,> 100
O=C(CCl)NCc1ccccc1,< 15,< 15,< 15,< 15,< 15,< 15,< 15,< 15,< 15,< 15,< 15,–,< 0.1,–
C=CCNC,< 15,< 15,< 15,< 15,< 15,< 15,< 15,< 15,< 15,< 15,< 15,–,< 0.1,–
N#CCC(=O)NCc1ccccc1,< 15,< 15,< 15,< 15,< 15,< 15,< 15,18,< 15,< 15,< 15,–,< 0.1,–
COc1ccc(NC(=O)CCl)cc1,< 15,< 15,< 15,< 15,< 15,< 15,< 15,< 15,< 15,< 15,< 15,–,< 0.1,–
N#CCC(=O)NCCc1ccccc1,< 15,< 15,< 15,< 15,< 15,< 15,< 15,22,< 15,< 15,< 15,–,< 0.1,–
C=CCNc1ccc(OC)cc1,< 15,< 15,< 15,< 15,< 15,< 15,< 15,< 15,< 15,< 15,20,–,< 0.1,–
BrC1=NOC(c2ccccc2)C1 (stereo not given),< 17,< 15,< 15,< 15,< 15,< 15,< 15,< 15,< 15,< 15,< 15,–,< 0.1,–
O=C(CCl)NC1CCCC1,< 15,< 15,< 15,< 15,< 15,< 15,< 15,< 15,< 15,< 15,< 15,–,< 0.1,–
N#CCC(=O)Nc1ccc(F)cc1,< 15,< 15,< 15,< 15,< 15,< 15,< 15,< 15,< 15,< 15,< 15,–,< 0.1,–

# Now from value to compound, other results behind:
inhibition (Escherichia coli [1]) [%],inhibition (Escherichia coli [3]) [%],inhibition [4] [%],inhibition (Escherichia coli [6]) [%],inhibition (Escherichia coli [7]) [%],inhibition (Escherichia coli [8]) [%],inhibition (Prothrombin (Bos taurus)) [%],inhibition [9] [%],inhibition (Escherichia coli [10]) [%],inhibition [11] [%],inhibition (Escherichia coli [12]) [%],SMILES,Activity [2] [%],Activity [5] [L/mol/s],EC50 (HeLa) [µM]
< 15,< 15,< 15,< 15,< 15,< 15,< 15,< 15,< 15,< 15,< 15,C=CC(=O)Nc1ccc(OC)cc1,< 5,< 0.1,–
< 15,< 15,< 15,< 15,< 15,< 15,< 15,23,< 15,< 15,17,N#CCNC(=O)c1ccccc1,–,< 0.1,> 100
< 15,< 15,< 15,< 15,< 15,< 15,< 15,< 15,< 15,< 15,19,C=CCNCCCC,–,< 0.1,> 100
< 15,< 15,< 15,< 15,< 15,15,< 15,16,< 15,< 15,< 15,COc1ccc(NC(=O)CC#N)cc1,–,< 0.1,–
< 15,< 15,< 15,< 15,< 15,< 15,< 15,< 15,< 15,< 15,< 15,CCCCNC(=O)CC#N,–,< 0.1,> 100
18,< 15,< 15,< 15,< 15,17,< 15,< 15,< 15,< 15,< 22,CCCCC(N)C(=O)OC (stereo not given),–,< 0.1,–
< 15,< 15,< 15,< 15,< 15,< 15,< 15,< 15,< 15,< 15,< 15,CC(=O)Nc1ccc([N+](=O)[O-])cc1,–,< 0.1,–
< 15,< 15,< 15,< 15,< 15,16,< 15,< 15,< 15,< 15,< 15,N#CCC(=O)NC1CCCC1,–,< 0.1,–

# Reference: ChEMBL document CHEMBL3352149, “Promiscuity and selectivity in covalent enzyme inhibition: a systematic study of electrophilic fragments” (J Med Chem, 2014)
